Measurements published in ChEMBL document CHEMBL1154096, “Design, synthesis and anticancer evaluation of novel tetrahydroquinoline derivatives containing sulfonamide moiety” (Eur J Med Chem, 2009).
Values after ≈ are worked out from the molar mass of the structure shown.

The molecules below were run on MCF7 (assay: Cytotoxicity against human MCF7 cells after 48 hrs by SRB assay). Conditions: MCF7, 48 h.
Format: functional, cell-based
Summary of the method: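 Cells seeded at 10⁴/well and left 24 h to attach. Compounds dissolved in DMSO, diluted in saline and added to the monolayer in triplicate wells per dose, then incubated 48 h at 37 °C in 5% CO₂. Cells were fixed and stained 30 min with 0.4% SRB in 1% acetic acid, washed four times with 1% acetic acid, and the dye recovered in Tris–EDTA. Absorbance was read, and surviving fraction plotted against concentration.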

SMILES	IC50 [µg/mL]
Cc1c2c(nc3ncn(-c4ccc(S(N)(=O)=O)cc4)c(=N)c13)CC(C)(C)CC2=O	1.5 (≈ 3.65 µM)
Cc1c2c(nc3[nH]c(=S)n(-c4ccc(S(=O)(=O)Nc5ncccn5)cc4)c(=N)c13)CC(C)(C)CC2=O	9.19 (≈ 17.6 µM)
Cc1c2c(nc3[nH]c(=S)n(-c4ccc(S(N)(=O)=O)cc4)c(=N)c13)CC(C)(C)CC2=O	4 (≈ 9.02 µM)
Cc1c(C#N)c(/N=C/Nc2ccc(S(N)(=O)=O)cc2)nc2c1C(=O)CC(C)(C)C2	2.62 (≈ 6.37 µM)
Cc1c2c(nc3[nH]c(=S)n(-c4ccc(S(N)(=O)=O)cc4)c(=N)c13)CCCC2	0.95 (≈ 2.37 µM)
Cc1cc(NS(=O)(=O)c2ccc(N/C=N/c3nc4c(c(C)c3C#N)CCCC4)cc2)no1	1.95 (≈ 4.33 µM)
Cc1cc(NS(=O)(=O)c2ccc(-n3c(=S)[nH]c4nc5c(c(C)c4c3=N)CCCC5)cc2)no1	2.62 (≈ 5.43 µM)
Cc1c2c(nc3[nH]c(=S)n(-c4ccc(S(=O)(=O)NC(=N)N)cc4)c(=N)c13)CC(C)(C)CC2=O	5.17 (≈ 10.6 µM)
Cc1cc(NS(=O)(=O)c2ccc(-n3cnc4nc5c(c(C)c4c3=N)C(=O)CC(C)(C)C5)cc2)no1	2.6 (≈ 5.28 µM)
Cc1cc(NS(=O)(=O)c2ccc(N/C=N/c3nc4c(c(C)c3C#N)C(=O)CC(C)(C)C4)cc2)no1	1.9 (≈ 3.86 µM)
Cc1cc(NS(=O)(=O)c2ccc(-n3c(=S)[nH]c4nc5c(c(C)c4c3=N)C(=O)CC(C)(C)C5)cc2)no1	> 10
Cc1c2c(nc3[nH]c(=S)n(-c4ccc(S(=O)(=O)NC(=N)N)cc4)c(=N)c13)CCCC2	1.28 (≈ 2.89 µM)
Cc1c(C#N)c(/N=C/Nc2ccc(S(N)(=O)=O)cc2)nc2c1CCCC2	> 10
Cc1c2c(nc3[nH]c(=S)n(-c4ccc(S(=O)(=O)Nc5ncccn5)cc4)c(=N)c13)CCCC2	1.48 (≈ 3.09 µM)
